Experimental data from ChEMBL document CHEMBL1128737, “Inhibition of herpes simplex virus type 1 helicase-primase by (dichloroanilino)purines and -pyrimidines” (J Med Chem, 1995).

What was measured:
[1] = test system: HeLa; assay: Inhibition of HSV-1 DNA synthesis in virus-infected HeLa cells; format: functional, cell-based; conditions: Homo sapiens
How it was run: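 HeLa cells (2 × 10^4/well) grown 24 h at 37 °C, infected with HSV1 KOS, adsorbed 90 min. Serial compound dilutions in DMEM/2% FCS added to duplicate wells for 24 h.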

[2] = test system: HeLa; assay: Inhibition of [3H]thymidine incorporation into the DNA of uninfected HeLa cells; format: functional, cell-based; conditions: Homo sapiens
How it was run: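 Uninfected HeLa cells (3 × 10^6/well) in DMEM/10% FCS grown 24 h, then given serial compound dilutions or DMSO in duplicate for a further 24 h at 37 °C. [3H]thymidine (1 μCi/mL) added for 3 h, followed by NaOH lysis, 5% TCA precipitation, filter collection and scintillation counting.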

[3] = target: T1, DNA helicase/primase complex protein (Herpes simplex virus (type 1 / strain 17)) (UniProt P10236); assay: Inhibition against DNA-Dependent ATPase activity of HSV-1 helicase-primase in HSV-1-infected CV-1 cells; format: cell-based; parameters: concentration or dose not given beside the values; conditions: concentration not given here
T1 sequence (whole entry): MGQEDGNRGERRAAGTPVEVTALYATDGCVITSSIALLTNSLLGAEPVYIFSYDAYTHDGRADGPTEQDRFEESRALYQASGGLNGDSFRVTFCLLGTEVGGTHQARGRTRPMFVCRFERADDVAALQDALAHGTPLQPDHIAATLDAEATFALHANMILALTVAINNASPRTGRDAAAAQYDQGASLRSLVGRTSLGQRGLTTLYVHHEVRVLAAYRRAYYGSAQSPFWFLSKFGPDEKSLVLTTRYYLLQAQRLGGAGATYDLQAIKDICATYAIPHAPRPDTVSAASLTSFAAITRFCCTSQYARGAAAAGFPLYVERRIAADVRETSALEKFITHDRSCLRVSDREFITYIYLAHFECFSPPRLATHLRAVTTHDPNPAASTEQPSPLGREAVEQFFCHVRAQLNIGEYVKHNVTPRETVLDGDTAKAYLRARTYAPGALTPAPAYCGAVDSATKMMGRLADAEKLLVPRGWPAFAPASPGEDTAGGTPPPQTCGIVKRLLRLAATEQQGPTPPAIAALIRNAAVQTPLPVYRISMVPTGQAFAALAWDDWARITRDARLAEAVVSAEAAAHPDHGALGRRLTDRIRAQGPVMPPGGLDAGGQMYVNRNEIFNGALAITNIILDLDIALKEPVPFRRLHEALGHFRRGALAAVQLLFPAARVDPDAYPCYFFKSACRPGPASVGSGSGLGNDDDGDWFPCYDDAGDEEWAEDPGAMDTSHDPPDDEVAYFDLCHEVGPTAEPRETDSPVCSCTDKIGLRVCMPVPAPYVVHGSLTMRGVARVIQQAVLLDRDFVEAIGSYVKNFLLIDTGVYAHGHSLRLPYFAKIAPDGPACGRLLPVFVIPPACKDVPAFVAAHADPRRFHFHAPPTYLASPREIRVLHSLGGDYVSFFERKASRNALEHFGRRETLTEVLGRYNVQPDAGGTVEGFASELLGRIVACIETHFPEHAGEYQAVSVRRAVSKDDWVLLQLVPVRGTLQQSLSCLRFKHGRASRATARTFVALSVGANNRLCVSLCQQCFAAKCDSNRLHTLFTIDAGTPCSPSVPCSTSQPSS
How it was run: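 Three-subunit helicase-primase purified from HSV1-infected CV-1 cells, 15 units. DNA-dependent NTPase run with 1 mM ATP and 2 μg activated DNA, compounds in 5% DMSO, 20 min at 34 °C. Orthophosphate read with acidic molybdate-malachite green at 650 nm. Done in duplicate, averaged over at least two independent experiments.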

[4] = target: T1, DNA helicase/primase complex protein (Herpes simplex virus (type 1 / strain 17)); assay: (§1) Inhibition against the primase activity of HSV-1 helicase-primase at a concentration 200 micro/mL; conditions: Human alphaherpesvirus 1
[5] = target: T2, DNA helicase/primase complex protein (Herpes simplex virus (type 1 / strain 17), UniProt P10236); assay: (§2) Inhibition against Primase by coupled primase-DNA polymerase-I assay with the two subunit recombinant HSV-1 helicase primase; format: functional, Human alphaherpesvirus 1
T2 sequence (P10236 whole entry): T1 sequence (whole entry)
How it was run: (§3)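 Two-subunit baculovirus enzyme (1 unit) coupled to 1 unit E. coli Klenow. Buffer: 50 mM Tris·HCl pH 8.7, 3.5 mM MgCl2, 10% glycerol, 100 μg/mL BSA. Inhibitors in DMSO at 0.5% final, screened at 200 μg/mL. Run 60 min at 34 °C; EDTA quench; polymer isolated on G50 and counted. Duplicates.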

[6] = target: DNA replication helicase (Human herpesvirus 1, UniProt P10189); assay: Inhibition against DNA-Dependent GTPase activity of two-subunit recombinant HSV-1 helicase-primase
Sequence of DNA replication helicase (P10189 whole entry, looked up): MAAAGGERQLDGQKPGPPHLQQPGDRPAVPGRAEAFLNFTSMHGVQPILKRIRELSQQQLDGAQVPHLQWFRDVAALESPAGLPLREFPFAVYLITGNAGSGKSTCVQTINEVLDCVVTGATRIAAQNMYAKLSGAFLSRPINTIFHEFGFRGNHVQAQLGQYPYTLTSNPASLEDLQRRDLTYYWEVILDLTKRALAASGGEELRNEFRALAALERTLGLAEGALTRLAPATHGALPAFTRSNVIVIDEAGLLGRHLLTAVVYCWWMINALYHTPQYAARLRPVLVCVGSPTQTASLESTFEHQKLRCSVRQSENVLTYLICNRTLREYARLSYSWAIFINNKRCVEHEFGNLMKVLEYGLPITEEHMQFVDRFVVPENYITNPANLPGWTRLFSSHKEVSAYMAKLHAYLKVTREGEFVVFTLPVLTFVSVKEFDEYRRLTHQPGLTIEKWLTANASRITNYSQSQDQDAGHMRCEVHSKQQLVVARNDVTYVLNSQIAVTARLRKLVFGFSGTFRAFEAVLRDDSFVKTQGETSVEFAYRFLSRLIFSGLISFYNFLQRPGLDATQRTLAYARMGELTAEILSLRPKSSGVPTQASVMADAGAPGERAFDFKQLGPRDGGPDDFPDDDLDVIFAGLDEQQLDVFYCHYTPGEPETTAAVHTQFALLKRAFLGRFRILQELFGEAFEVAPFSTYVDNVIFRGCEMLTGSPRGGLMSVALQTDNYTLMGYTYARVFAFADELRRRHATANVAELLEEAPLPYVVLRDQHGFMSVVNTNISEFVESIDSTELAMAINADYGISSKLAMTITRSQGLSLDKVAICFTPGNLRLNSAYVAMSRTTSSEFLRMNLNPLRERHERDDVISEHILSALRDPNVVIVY

[7] = target: T1, DNA helicase/primase complex protein (Herpes simplex virus (type 1 / strain 17)); assay: as §1; format: functional; conditions: Human alphaherpesvirus 1
[8] = target: T2, DNA helicase/primase complex protein; assay: as §2; parameters: species or system Human alphaherpesvirus 1; how it was run: as §3

SMILES | IC50 [1] [µM] | IC50 [2] [µM] | inhibition [3] [%] | also measured
OCCOCn1cnc2c(Cl)nc(Nc3cc(Cl)cc(Cl)c3)nc21 | 5 | 7.4 | – | –
Oc1[nH]c(Nc2ccc3c(c2)CCC3)nc2ncnc1-2 | – | – | 0 | –
Oc1[nH]c(Nc2ccc(F)c(F)c2)nc2ncnc1-2 | – | – | 73 | –
O=c1[nH]c(Nc2cccc(C(F)(F)F)c2)nc2[nH]cnc12 | – | – | 13 | –
O=c1[nH]c(Nc2cc(Cl)cc(Cl)c2)nc2c1ncn2[C@H]1C[C@H](O)[C@@H](CO)O1 | 190 | 32 | – | –
Cc1ccc(Nc2nc(O)c3[nH]cnc3n2)cc1 | – | – | 0 | –
Oc1[nH]c(Nc2ccccc2)nc2ncnc1-2 | – | – | 0 | –
CCc1cccc(Nc2nc(O)c3[nH]cnc3n2)c1 | – | – | 42 | –
Nc1nc(Nc2cc(Cl)cc(Cl)c2)nc2c1ncn2COCCO | 12.9 | 2.5 | – | –
Nc1nc(Nc2cc(Cl)cc(Cl)c2)nc2c1ncn2[C@H]1C[C@H](O)[C@@H](CO)O1 | 49 | 0.4 | – | –
Nc1nc(Cl)cc(Nc2cc(Cl)cc(Cl)c2)n1 | 45 | 23 | – | inhibition [4]: 92%
Nc1nc(O)cc(Nc2cc(Cl)cc(Cl)c2)n1 | – | – | – | inhibition [4]: 34%
O=c1[nH]c(Nc2cc(Cl)cc(Cl)c2)nc2c1ncn2COC(CO)CO | 91 | 22.9 | – | –
Oc1[nH]c(Nc2ccc(Cl)c(Cl)c2)nc2ncnc1-2 | > 200 | 250 | 98 | IC50 [5]: 59 µM; IC50 [6]: 880 µM; inhibition [7]: 89%
Oc1[nH]c(Nc2cc(Cl)cc(Cl)c2)nc2ncnc1-2 | > 200 | > 200 | 70 | inhibition [7]: 94%
O=c1[nH]c(Nc2cc(Cl)cc(Cl)c2)nc2nc[nH]c12 | – | – | – | IC50 [6]: 910 µM
Oc1[nH]c(Nc2ccc(F)c(Cl)c2)nc2ncnc1-2 | – | – | 96 | –

SMILES | IC50 [1] [µM] | IC50 [2] [µM] | inhibition [3] [%] | also measured
Nc1[nH]c(Nc2cc(Cl)cc(Cl)c2)nc2ncnc1-2 | 69 | 21 | – | inhibition [4]: 93%
OC[C@H]1O[C@@H](n2cnc3c(Cl)nc(Nc4cc(Cl)cc(Cl)c4)nc32)C[C@@H]1O | 23 | 2.7 | – | –
Nc1nc(Cl)cc(Nc2ccc(Cl)c(Cl)c2)n1 | 62 | 25 | – | inhibition [4]: 98%; IC50 [8]: 8.7 µM
Oc1[nH]c(Nc2ccc(F)cc2)nc2ncnc1-2 | – | – | 5 | –
Nc1[nH]c(Nc2ccc(Cl)c(Cl)c2)nc2ncnc1-2 | 75 | 15 | – | IC50 [6]: 850 µM; inhibition [4]: 94%
Oc1[nH]c(Nc2cccc(Cl)c2)nc2ncnc1-2 | – | – | 60 | –
O=c1[nH]c(Nc2cc(Cl)cc(Cl)c2)nc2c1ncn2COCCO | 14.4 | 23.4 | – | –
Oc1cc(Nc2ccc(Cl)c(Cl)c2)nc(O)n1 | – | – | – | IC50 [6]: > 2000 µM; inhibition [4]: 30%
Oc1cc(Nc2cc(Cl)cc(Cl)c2)nc(O)n1 | – | – | – | IC50 [6]: > 2000 µM; inhibition [4]: 46%
Nc1nc(Nc2cc(Cl)cc(Cl)c2)nc2c1ncn2COC(CO)CO | 61.6 | 5.5 | – | –
Oc1ccc(Nc2nc(O)c3[nH]cnc3n2)cc1 | – | – | 17 | –
Nc1nc(Nc2cc(Cl)cc(Cl)c2)nc2nc[nH]c12 | – | – | – | IC50 [6]: 920 µM
Nc1nc(O)cc(Nc2ccc(Cl)c(Cl)c2)n1 | – | – | – | IC50 [6]: 850 µM; inhibition [4]: 44%
Oc1[nH]c(Nc2ccc(Br)cc2)nc2ncnc1-2 | – | – | 40 | –
Nc1nc(Nc2cc(Cl)cc(Cl)c2)cc(=O)[nH]1 | – | – | – | IC50 [6]: 770 µM
Nc1nc2c(ncn2COCCO)c(=O)[nH]1 [ACYCLOVIR] | 1.9 | > 200 | – | –
